Laboratory results taken from ChEMBL document CHEMBL1151266, “Cytotoxic principles from the formosan milkweed, Asclepias curassavica” (J Nat Prod, 2005).
Values after ≈ are worked out from the molar mass of the structure shown.

Columns and labels:
Format in all cases: functional, cell-based
MCF7 = assay: Cytotoxicity against human MCF7 cells after 3 days by MTT assay; details: MCF7, 72 h
How it was run: (§1)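 Freshly trypsinized cells seeded at 5000-10 000 per well; test agents added from DMSO stock. After 3 days in culture, attached cells incubated with MTT (0.5 mg/mL, 1 h), then solubilized in DMSO; absorbance read at 550 nm. IC50 taken as concentration reducing cell growth by 50%.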

MDA-MB-231 = assay: Cytotoxicity against human MDA-MB-231 cells after 3 days by MTT assay; details: MDA-MB-231, 72 h; how it was run: as §1
A549 = assay: Cytotoxicity against human A549 cells after 3 days by MTT assay; details: A549, 72 h; how it was run: as §1
HepG2 = assay: Cytotoxicity against human HepG2 cells after 3 days by MTT assay; details: HepG2, 72 h
How it was run: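 Freshly trypsinized cells seeded at 5000-10 000 per well; test agents added from DMSO stock. After 3 days in culture, attached cells incubated with MTT (0.5 mg/mL, 1 h), then solubilized in DMSO; absorbance read at 550 nm.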

KB = assay: Cytotoxicity against human KB cells

Structure (SMILES)	IC50 (MCF7) [µg/mL]	IC50 (MDA-MB-231) [µg/mL]	IC50 (A549) [µg/mL]	IC50 (HepG2) [µg/mL]	IC50 (KB) [µg/mL]
C[C@@H]1C[C@H](O)[C@]2(O)O[C@@H]3C[C@@]4(C=O)[C@@H](CC[C@@H]5[C@@H]4CC[C@]4(C)[C@@H](C6=CC(=O)OC6)C[C@@H](O)[C@]54O)C[C@H]3O[C@@H]2O1	0.48 (≈ 0.875 µM)	0.98 (≈ 1.79 µM)	0.1 (≈ 0.182 µM)	0.15 (≈ 0.273 µM)	
CC(=O)O[C@H]1C[C@@H](C)O[C@H]2O[C@@H]3C[C@@H]4CC[C@@H]5[C@H](CC[C@]6(C)[C@@H](C7=CC(=O)OC7)[C@H](OC(C)=O)C[C@]56O)[C@@]4(C=O)C[C@H]3O[C@]21O	0.17 (≈ 0.269 µM)	0.39 (≈ 0.616 µM)	0.02 (≈ 0.0316 µM)	0.13 (≈ 0.205 µM)	
C[C@@H]1C[C@@H](O)[C@]2(O)O[C@@H]3C[C@@]4(C=O)[C@@H](CC[C@@H]5[C@@H]4CC[C@]4(C)[C@@H](C6=CC(=O)OC6)C[C@@H](O)[C@]54O)C[C@H]3O[C@@H]2O1	0.38 (≈ 0.693 µM)	0.45 (≈ 0.82 µM)	0.07 (≈ 0.128 µM)	0.16 (≈ 0.292 µM)	
COc1cccc2c1C(=O)c1c(O)c3c(c(O)c1C2=O)C[C@@](O)(C(=O)CO)C[C@@H]3O[C@H]1C[C@H](N)[C@H](O)[C@H](C)O1 [DOXORUBICIN]	0.56 (≈ 1.03 µM)		0.79 (≈ 1.45 µM)		
C[C@@H]1CC(=O)[C@]2(O)O[C@@H]3C[C@@]4(C=O)[C@@H](CC[C@@H]5[C@@H]4CC[C@]4(C)[C@@H](C6=CC(=O)OC6)CC[C@]54O)C[C@H]3O[C@@H]2O1 [USCHARIDIN]	0.04 (≈ 0.0754 µM)	0.09 (≈ 0.17 µM)	0.01 (≈ 0.0188 µM)	0.04 (≈ 0.0754 µM)	
C[C@@H]1C[C@@H](O)[C@]2(O)O[C@@H]3C[C@@]4(C=O)[C@@H](CC[C@@H]5[C@@H]4CC[C@]4(C)[C@@H](C6=CC(=O)OC6)CC[C@]54O)C[C@H]3O[C@@H]2O1 [CALACTIN]	0.01 (≈ 0.0188 µM)	0.03 (≈ 0.0563 µM)	0.0029 (≈ 0.00544 µM)	0.02 (≈ 0.0375 µM)	
C[C@@H]1C[C@@]2(N=CCS2)[C@]2(O)O[C@@H]3C[C@@]4(C=O)[C@@H](CC[C@@H]5[C@@H]4CC[C@]4(C)[C@@H](C6=CC(=O)OC6)CC[C@]54O)C[C@H]3O[C@@H]2O1 [USCHARIN]	0.04 (≈ 0.0681 µM)	0.1 (≈ 0.17 µM)	0.01 (≈ 0.017 µM)	1.1 (≈ 1.87 µM)	
CC(=O)O[C@H]1C[C@@H](C)O[C@H]2O[C@@H]3C[C@@H]4CC[C@@H]5[C@H](CC[C@]6(C)[C@@H](C7=CC(=O)OC7)CC[C@]56O)[C@@]4(C=O)C[C@H]3O[C@]21O [ASCLEPIN]	0.02 (≈ 0.0348 µM)	0.06 (≈ 0.104 µM)	0.01 (≈ 0.0174 µM)	0.05 (≈ 0.087 µM)	
CC(=O)O[C@@H]1C[C@]2(O)[C@@H]3CC[C@H]4C[C@H]5O[C@@H]6O[C@H](C)C[C@H](O)[C@]6(O)O[C@@H]5C[C@]4(C=O)[C@H]3CC[C@]2(C)[C@H]1C1=CC(=O)OC1	0.28 (≈ 0.474 µM)	0.49 (≈ 0.83 µM)	0.11 (≈ 0.186 µM)	0.39 (≈ 0.66 µM)	
CC(=O)O[C@H]1C[C@@H](C)O[C@H]2O[C@@H]3C[C@@H]4CC[C@@H]5[C@H](CC[C@]6(C)[C@@H](C7=CC(=O)OC7)[C@H](O)C[C@]56O)[C@@]4(C=O)C[C@H]3O[C@]21O	1 (≈ 1.69 µM)	1.52 (≈ 2.57 µM)	0.14 (≈ 0.237 µM)	0.51 (≈ 0.863 µM)	
C[C@]12CC[C@H](O)C[C@H]1CC[C@@H]1[C@@H]2CC[C@]2(C)[C@@H](C3=CC(=O)OC3)CC[C@]12O [DIGITOXIGENIN]	1.69 (≈ 4.51 µM)	1.9 (≈ 5.07 µM)	0.24 (≈ 0.641 µM)	0.12 (≈ 0.32 µM)	
C[C@@H]1C[C@H](O)[C@]2(O)O[C@@H]3C[C@@]4(C=O)[C@@H](CC[C@@H]5[C@@H]4CC[C@]4(C)[C@@H](C6=CC(=O)OC6)CC[C@]54O)C[C@H]3O[C@@H]2O1 [CALOTROPIN]	0.08 (≈ 0.15 µM)	0.16 (≈ 0.3 µM)	0.02 (≈ 0.0375 µM)	0.11 (≈ 0.207 µM)	0.015 (≈ 0.0282 µM)
